# Measured values taken from ChEMBL document CHEMBL5550188, “Detection of a Mitochondrial Fragmentation and Integrated Stress Response Using the Cell Painting Assay” (2024).
# Calls of active or inactive are those of the source. No cut-off for these calls is given here.
# Assays:
# [1] = system: U2OS; experiment: Effect on mitochondrial dysfunction in human U2OS cells at 30 uM incubated for 24 hrs by pathway over-representation analysis; format: functional, cell-based
# Method in brief: (§1)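 U-2OS seeded at 1 × 10⁶ cells in T75 flasks, treated next day for 24 h at 37 °C versus DMSO. Cells were lysed by freeze–thaw, reduced with TCEP at 55 °C, alkylated with iodoacetamide, acetone-precipitated and trypsin-digested. Peptides were TMT-labelled, split into 10 fractions by high-pH C18, then run on nanoHPLC-MS/MS (orbitrap). Biological triplicates, with pathway over-representation analysis.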
# [2] = system: U2OS; experiment: Induction of integrated stress response in human U2OS cells assessed as increase ATF4 mRNA level at 30 uM incubated for 24 hrs by RT-qPCR analysis; format: functional, cell-based
# Method in brief: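 U-2OS at 1 × 10⁵/well in 6-well plates were grown 24 h to ~80% confluence, then treated 24 h versus DMSO. Total RNA (DNase-treated) was reverse-transcribed and ATF4 measured by SYBR Green qPCR. Expression was calculated by ΔΔCt against GAPDH, with DMSO set to 100%. Mean ± SD, n = 3.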
# [3] = system: HEK-293T; experiment: Upregulation of HIF1 level in HEK293T cells transfected with HIF1/luc at 30 uM incubated for 24 hrs by Renilla luciferase base assay; format: functional, cell-based; conditions: Homo sapiens
# Method in brief: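 HEK293T were co-transfected (Lipofectamine 2000) with a PGK1-HRE-driven destabilized firefly luciferase reporter and constitutive TK-Renilla. Cells were seeded at 2.5 × 10⁴/well, then treated 24 h the next day, with 100 μM CoCl₂ and 10 μM ML228 as controls. Dual-Glo readout: firefly was normalized to Renilla and expressed as fold induction over DMSO.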
# [4] = system: U2OS; experiment: Effect on glycolysis in human U2OS cells assessed as increase in ECAR level at 10 to 30 uM of acute treatment by Seahorse analysis; format: functional, cell-based; conditions: dose 10-30 µM
# Method in brief: (§2)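 Seahorse XFp Mito Stress Test on U-2OS, 2 × 10⁵ cells per well, seeded overnight. Assay medium was pH 7.4 DMEM with 2 mM GlutaMAX, 1 mM pyruvate and 25 mM glucose. For acute runs, compound was injected after 5 baseline reads, then 10 reads. Otherwise cells were pretreated 24 h. Then oligomycin A, FCCP and rotenone/antimycin A were added. OCR/ECAR were background-subtracted and normalized to the last baseline (100%). Mean ± SD, n = 3.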
# [5] = system: U2OS; experiment: Effect on HIF1 signaling in human U2OS cells at 30 uM incubated for 24 hrs by pathway over-representation analysis; format: functional, cell-based; method in brief: as §1
# [6] = system: U2OS; experiment: Effect on glycolysis in human U2OS cells assessed as increase in ECAR level at highest concentration measured after 24 hrs by Seahorse analysis; format: functional, cell-based; method in brief: as §2
# [7] = system: U2OS; experiment: Inhibition of cell confluence in human U2OS cells at 10 to 50 uM measured after 48 hrs by PI/caspase-3/7 Green dye based analysis; format: functional; conditions: dose 10-50 µM
# Method in brief: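 U-2OS at 5000/well were incubated overnight, then given medium with compound or DMSO plus propidium iodide and CellEvent Caspase-3/7 Green. Cells were imaged hourly for 48 h by live-cell imaging. Phase confluence gave growth; red and green object confluence gave PI-positive cells and caspase-3/7 activity.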
# [8] = system: U2OS; experiment: Induction of mitochondrial fragmentation in human U2OS cells assessed as puncta-like staining at 30 uM incubated for 20 hrs by Mito Tracker Deep Red dye based CPA assay; format: functional, cell-based
# Method in brief: (§3)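 Cell Painting: U-2OS were seeded at 1600 cells/well, then dosed 4 h later for 20 h at 37 °C against a matched-% DMSO control. Live cells were stained 30 min with 100 nM MitoTracker Deep Red, then fixed in 3.7% formaldehyde and permeabilized with 0.1% Triton X-100. They were co-stained with phalloidin, concanavalin A, Hoechst, WGA and SYTO 14. Imaging was high-content, run as triplicate plates; features are Z-scores versus DMSO median/MAD.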
# [9] = system: U2OS; experiment: Effect on oxidative phosphorylation in human U2OS cells at 30 uM incubated for 24 hrs by pathway over-representation analysis; format: functional, cell-based; method in brief: as §1
# [10] = system: U2OS; experiment: Effect on mitochondrial respiration in human U2OS cells assessed as suppression of OCR level at 10 to 30 uM of acute treatment by Seahorse analysis; format: functional, cell-based; conditions: dose 10-30 µM; method in brief: as §2
# [11] = system: U2OS; experiment: Induction of oxidative stress in human U2OS cells assessed as increase in mitochondrial superoxide level at 30 uM incubated for 1 hr by MitoSox Red staining based analysis; format: functional, cell-based
# Method in brief: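 U-2OS at 15,000/well were preloaded 30 min with 5 μM MitoSOX Red plus Hoechst in plain DMEM. They were then treated 60 min in complete DMEM, fixed in 0.5% paraformaldehyde, and imaged at 10×. Integrated MitoSOX intensity per cell was normalized to DMSO (0%) and 10 μM CDNB (100%). Mean ± SD, n = 3.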
# [12] = system: U2OS; experiment: Effect on mitochondrial respiration in human U2OS cells assessed as suppression of OCR level at 10 to 30 uM measured after 24 hrs by Seahorse analysis; format: functional, cell-based; conditions: dose 10-30 µM; method in brief: as §2
# [13] = system: U2OS; experiment: Effect on mitochondrial membrane potential in human U2OS cells at 30 uM incubated for 24 hrs by TRME staining based analysis; format: functional, cell-based
# Method in brief: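 U-2OS (5 × 10³/well) were treated 24 h, then given 20 μM FCCP or 0.5% DMSO controls for 10 min. Cells were stained 30 min at 37 °C with 1 μM TMRE plus Hoechst-33342 in complete DMEM, washed, and imaged live in 0.2% BSA/PBS at 10× (TMRE ex/em 549/575 nm).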
# [14] = system: U2OS; experiment: Induction of integrated stress response in human U2OS cells assessed as increase ATF4 level at 30 uM incubated for 24 hrs by Western blot analysis; format: functional, cell-based
# Method in brief: (§4)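 U-2OS grown to 80% confluence in 6-well plates were treated 24 h at 37 °C versus DMSO. ATF4 was detected by immunoblotting, with vinculin as reference protein.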
# [15] = system: U2OS; experiment: Downregulation of […] level in human U2OS cells at 10 to 30 uM incubated for 24 hrs by proteome profiling based analysis; format: functional, cell-based; conditions: dose 10-30 µM; method in brief: as §1
# [16] = system: U2OS; experiment: Effect on mitochondrial morphology in human U2OS cells at high concentration incubated for 20 hrs by Mito Tracker Deep Red dye based CPA assay; format: functional, cell-based; method in brief: as §3
# [17] = system: U2OS; experiment: Upregulation of HMOX1 expression in human U2OS cells at 30 uM incubated for 24 hrs by proteome profiling based analysis; format: functional, cell-based; method in brief: as §1
# [18] = system: U2OS; experiment: Effect on mitochondrial respiration in human U2OS cells assessed as suppression of OCR level measured after 24 hrs by Seahorse analysis; format: functional, cell-based; method in brief: as §2
# [19] = system: U2OS; experiment: Effect on glycolysis in human U2OS cells at 30 uM incubated for 24 hrs by pathway over-representation analysis; format: functional, cell-based; method in brief: as §1
# [20] = system: U2OS; experiment: Effect on glucose metabolism in human U2OS cells at 30 uM incubated for 24 hrs by pathway over-representation analysis; format: functional, cell-based; method in brief: as §1
# [21] = system: U2OS; experiment: Upregulation of EGLN1 expression in human U2OS cells at 10 to 30 uM incubated for 24 hrs by proteome profiling based analysis; format: functional, cell-based; conditions: dose 10-30 µM; method in brief: as §1
# [22] = system: U2OS; experiment: Downregulation of MRPs level in human U2OS cells at 30 uM incubated for 24 hrs by proteome profiling based analysis; format: functional, cell-based; method in brief: as §1
# [23] = system: U2OS; experiment: Effect on EIF2 level in human U2OS cells at 30 uM incubated for 24 hrs by proteome profiling based analysis; format: functional, cell-based; method in brief: as §1
# [24] = system: U2OS; experiment: Upregulation of SLC2A1 expression in human U2OS cells at 10 to 30 uM incubated for 24 hrs by proteome profiling based analysis; format: functional, cell-based; conditions: dose 10-30 µM; method in brief: as §1
# [25] = system: U2OS; experiment: Induction of mitochondrial network fragmentation in human U2OS cells incubated for […] by CellLight Mitochondria-GFP assay; format: functional, cell-based; conditions: dose 30.0 µM
# Method in brief: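 U-2OS were transduced with CellLight Mitochondria-GFP BacMam 2.0 one day before treatment. 3000 cells/well were seeded in chamber slides. After compound addition, live cells were imaged by confocal microscopy (488/555 nm) continuously over 24 h at 37 °C, 5% CO₂.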
# [26] = system: U2OS; experiment: Induction of mitochondrial fragmentation in human U2OS cells assessed as puncta-like staining at 30 to 50 uM incubated for 20 hrs by Mito Tracker Deep Red dye based CPA assay; format: functional, cell-based; conditions: dose 30-50 µM; method in brief: as §3
# [27] = system: U2OS; experiment: Effect on mitochondrial respiration in human U2OS cells assessed as suppression of OCR level at 30 uM measured after 24 hrs by Seahorse analysis relative to control; format: functional; method in brief: as §2
# [28] = system: U2OS; experiment: Upregulation of HK2 expression in human U2OS cells at 10 to 30 uM incubated for 24 hrs by proteome profiling based analysis; format: functional, cell-based; conditions: dose 10-30 µM; method in brief: as §1
# [29] = system: U2OS; experiment: Induction of integrated stress response in human U2OS cells assessed as increase ATF4 level at 50 uM incubated for 24 hrs by Western blot analysis; format: functional, cell-based; method in brief: as §4
Structure (SMILES),Activity [1],Activity [2],Activity [3],Activity [4],Activity [5],Activity [6],inhibition [7],Activity [9],Activity [10],Activity [11],Activity [13],Activity [14],other results
Cc1cccc(-c2[nH]c(C(C)(C)C)nc2-c2ccc3nccnc3c2)n1,Active,Active,Active,inactive,inactive,Active,inactive,Active,inactive,Active,inactive,Active,Activity [8]: Active; Activity [12]: Active
Cc1cc(C2CCCCC2)n(O)c(=O)c1 [CICLOPIROX],Active,Active,Active,inactive,Active,Active,inactive,Active,inactive,Active,inactive,Active,Activity [15]: Active; Activity [16]: Active; Activity [17]: Active; Activity [18]: Dose-Dependent Effect; Activity [19]: Active; Activity [20]: Active; Activity [21]: Active; Activity [22]: Active; Activity [23]: Active; Activity [24]: Active; Activity [25]: Dose-Dependent Effect; Activity [26]: Active; Activity [27]: ~100%; Activity [28]: Active
CC(=O)N(O)CCCCCNC(=O)CCC(=O)N(O)CCCCCNC(=O)CCC(=O)N(O)CCCCCN,–,–,–,–,–,–,–,–,–,–,–,–,Activity [29]: inactive
